Experimental data taken from ChEMBL document CHEMBL1275308, “Synthesis, analgesic and anti-inflammatory evaluation of some novel quinazoline derivatives” (Eur J Med Chem, 2010).
Active and inactive are the calls of the source.

Key:
Mus musculus [1] = test: Analgesic activity against heat induced nociception in Swiss albino mouse assessed as increase in latency at 100 mg/kg, po measured 60 mins post compound dose by hot plate method relative to pretreatment level; format: functional
In short: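 Mice; test compounds and indomethacin, each at 100 mg/kg orally as a suspension in 1% carboxymethyl cellulose. Six groups of six animals, with a vehicle negative control. Reaction time recorded at 30 min, 1, 2 and 3 h after treatment, cut-off 10 s. Effect expressed as percentage of the pretreatment level. Values are means.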

Rattus norvegicus = test: Antiinflammatory activity in rat assessed as inhibition of formaldehyde-induced paw edema at 100 mg/kg, po qd for 4 days administered 1 hr before formaldehyde challenge measured 2 hrs post formaldehyde challenge relative to untreated control; format: functional
In short: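 Rats dosed orally at 100 mg/kg once daily for 4 d, with an indomethacin reference and a vehicle control. Right hind paw volume measured by plethysmometer before challenge. 0.2 mL of 10% w/v formaldehyde injected subplantar 1 h after drug. Paw volume measured 1 and 2 h after injection. Results given as % inhibition versus control; means, ANOVA with Dunnett's test.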

Mus musculus [2] = test: Toxicity in mouse assessed as mortality at 500 mg/kg, po measured 24 hrs post dose; format: organism-based; design: dose 500 mg/kg, route oral; details: in vivo
Mus musculus [3] = test: Toxicity in mouse assessed as mortality at 750 mg/kg, po measured 24 hrs post dose; format: organism-based; design: dose 750 mg/kg, route oral; details: in vivo
Mus musculus [4] = test: Toxicity in mouse assessed as mortality at 1000 mg/kg, po measured 24 hrs post dose; format: organism-based; design: dose 1000 mg/kg, route oral; details: in vivo
Mus musculus [5] = test: Toxicity in mouse assessed as incidence of toxic symptoms at 500 mg/kg, po measured 24 hrs post dose; format: organism-based; design: dose 500 mg/kg, route oral; details: in vivo
Mus musculus [6] = test: Toxicity in mouse assessed as incidence of toxic symptoms at 750 mg/kg, po measured 24 hrs post dose; format: organism-based; design: dose 750 mg/kg, route oral; details: in vivo
Mus musculus [7] = test: Toxicity in mouse assessed as incidence of toxic symptoms at 1000 mg/kg, po measured 24 hrs post dose; format: organism-based; design: dose 1000 mg/kg, route oral; details: in vivo
Mus musculus [8] = test: Toxicity in mouse assessed as induction of urination at 500 to 1000 mg/kg, po measured within 24 hrs post dose; format: organism-based; design: dose 500-1000 mg/kg, route oral; details: in vivo
Mus musculus [9] = test: Toxicity in mouse assessed as induction of sedation at 500 to 1000 mg/kg, po measured within 24 hrs post dose; format: organism-based; design: dose 500-1000 mg/kg, route oral; details: in vivo
Mus musculus [10] = test: Toxicity in mouse assessed as induction of muscle relaxation at 500 to 1000 mg/kg, po measured within 24 hrs post dose; format: organism-based; design: dose 500-1000 mg/kg, route oral; details: in vivo
Mus musculus [11] = test: Toxicity in mouse assessed as induction of calmness at 500 to 1000 mg/kg, po measured within 24 hrs post dose; format: organism-based; design: dose 500-1000 mg/kg, route oral; details: in vivo

CC1CCN(c2nc(-c3ccc(Cl)cc3)nc3ccc(Br)cc23)CC1
Activity (Mus musculus [1]): 85.2% | inhibition in vivo at 100 mg/kg (Rattus norvegicus): 55.1%

Clc1ccc(-c2nc(N3CCC(c4ccccc4)CC3)c3cc(I)ccc3n2)cc1
Activity (Mus musculus [1]): inactive | inhibition in vivo at 100 mg/kg (Rattus norvegicus): 41.4%

O=c1[nH]nc(C2CCN(c3nc(-c4ccccc4)nc4ccccc34)CC2)s1
Activity (Mus musculus [1]): 81.5% | inhibition in vivo at 100 mg/kg (Rattus norvegicus): 12.7% | Activity (Mus musculus [2]): Non-toxic | Activity (Mus musculus [3]): Non-toxic | Activity (Mus musculus [4]): Non-toxic | Activity (Mus musculus [5]): Non-toxic | Activity (Mus musculus [6]): Non-toxic | Activity (Mus musculus [7]): Non-toxic

c1ccc(-c2nc(N3CCN(c4ccccc4)CC3)c3ccccc3n2)cc1
Activity (Mus musculus [1]): 107.3% | inhibition in vivo at 100 mg/kg (Rattus norvegicus): 77.4% | Activity (Mus musculus [2]): Non-toxic | Activity (Mus musculus [3]): Non-toxic | Activity (Mus musculus [4]): Non-toxic | Activity (Mus musculus [5]): Non-toxic | Activity (Mus musculus [6]): Non-toxic | Activity (Mus musculus [7]): Non-toxic | Activity (Mus musculus [8]): Toxic

CN1CCN(c2nc(-c3ccccc3)nc3ccc(I)cc23)CC1
Activity (Mus musculus [1]): inactive | inhibition in vivo at 100 mg/kg (Rattus norvegicus): 39.6%

CN1CCN(c2nc(-c3ccccc3)nc3ccc(Br)cc23)CC1
Activity (Mus musculus [1]): inactive | inhibition in vivo at 100 mg/kg (Rattus norvegicus): 45%

COc1ccc2c(c1)c(CC(=O)O)c(C)n2C(=O)c1ccc(Cl)cc1 [INDOMETHACIN]
Activity (Mus musculus [1]): 97.5% | inhibition in vivo at 100 mg/kg (Rattus norvegicus): 78.3%

Ic1ccc2nc(-c3ccccc3)nc(N3CCC(c4ccccc4)CC3)c2c1
Activity (Mus musculus [1]): 110.2% | inhibition in vivo at 100 mg/kg (Rattus norvegicus): 82.5% | Activity (Mus musculus [2]): Non-toxic | Activity (Mus musculus [3]): Non-toxic | Activity (Mus musculus [4]): Non-toxic | Activity (Mus musculus [5]): Non-toxic | Activity (Mus musculus [6]): Non-toxic | Activity (Mus musculus [7]): Non-toxic | Activity (Mus musculus [8]): Toxic

Clc1ccc(-c2nc(N3CCN(c4ccccc4)CC3)c3cc(Br)ccc3n2)cc1
Activity (Mus musculus [1]): inactive | inhibition in vivo at 100 mg/kg (Rattus norvegicus): 16.2% | Activity (Mus musculus [2]): Non-toxic | Activity (Mus musculus [3]): Non-toxic | Activity (Mus musculus [4]): Non-toxic | Activity (Mus musculus [5]): Non-toxic | Activity (Mus musculus [6]): Non-toxic | Activity (Mus musculus [7]): Non-toxic | Activity (Mus musculus [9]): Toxic | Activity (Mus musculus [10]): Toxic | Activity (Mus musculus [11]): Toxic

Brc1ccc2nc(-c3ccccc3)nc(N3CCC(c4ccccc4)CC3)c2c1
Activity (Mus musculus [1]): 89.8% | inhibition in vivo at 100 mg/kg (Rattus norvegicus): 57.6% | Activity (Mus musculus [2]): Non-toxic | Activity (Mus musculus [3]): Non-toxic | Activity (Mus musculus [4]): Non-toxic | Activity (Mus musculus [5]): Non-toxic | Activity (Mus musculus [6]): Non-toxic | Activity (Mus musculus [7]): Non-toxic

CC1CCN(c2nc(-c3ccccc3)nc3ccc(I)cc23)CC1
Activity (Mus musculus [1]): 85.7% | inhibition in vivo at 100 mg/kg (Rattus norvegicus): 56.4%

CC1CCN(c2nc(-c3ccccc3)nc3ccccc23)CC1
Activity (Mus musculus [1]): 88% | inhibition in vivo at 100 mg/kg (Rattus norvegicus): 69%

Ic1ccc2nc(-c3ccccc3)nc(N3CCN(c4ccccc4)CC3)c2c1
Activity (Mus musculus [1]): inactive | inhibition in vivo at 100 mg/kg (Rattus norvegicus): 39.2% | Activity (Mus musculus [2]): Non-toxic | Activity (Mus musculus [3]): Non-toxic | Activity (Mus musculus [4]): Non-toxic | Activity (Mus musculus [5]): Non-toxic | Activity (Mus musculus [6]): Non-toxic | Activity (Mus musculus [7]): Non-toxic | Activity (Mus musculus [9]): Toxic | Activity (Mus musculus [10]): Toxic | Activity (Mus musculus [11]): Toxic

Brc1ccc2nc(-c3ccccc3)nc(N3CCN(c4ccccc4)CC3)c2c1
Activity (Mus musculus [1]): inactive | inhibition in vivo at 100 mg/kg (Rattus norvegicus): 40.7%

c1ccc(-c2nc(N3CCC(c4ccccc4)CC3)c3ccccc3n2)cc1
Activity (Mus musculus [1]): 153.8% | inhibition in vivo at 100 mg/kg (Rattus norvegicus): 85.3% | Activity (Mus musculus [2]): Non-toxic | Activity (Mus musculus [3]): Non-toxic | Activity (Mus musculus [4]): Non-toxic | Activity (Mus musculus [5]): Non-toxic | Activity (Mus musculus [6]): Non-toxic | Activity (Mus musculus [7]): Non-toxic

CN1CCN(c2nc(-c3ccccc3)nc3ccccc23)CC1
Activity (Mus musculus [1]): 86.2% | inhibition in vivo at 100 mg/kg (Rattus norvegicus): 45.2%

S=c1[nH]nc(C2CCN(c3nc(-c4ccccc4)nc4ccccc34)CC2)s1
Activity (Mus musculus [1]): 88% | inhibition in vivo at 100 mg/kg (Rattus norvegicus): 71.3% | Activity (Mus musculus [2]): Non-toxic | Activity (Mus musculus [3]): Non-toxic | Activity (Mus musculus [4]): Non-toxic | Activity (Mus musculus [5]): Non-toxic | Activity (Mus musculus [6]): Non-toxic | Activity (Mus musculus [7]): Non-toxic

CC1CCN(c2nc(-c3ccc(Cl)cc3)nc3ccccc23)CC1
Activity (Mus musculus [1]): inactive | inhibition in vivo at 100 mg/kg (Rattus norvegicus): 55.1%

Clc1ccc(-c2nc(N3CCC(c4ccccc4)CC3)c3ccccc3n2)cc1
Activity (Mus musculus [1]): 87.3% | inhibition in vivo at 100 mg/kg (Rattus norvegicus): 53.7%

Clc1ccc(-c2nc(N3CCN(c4ccccc4)CC3)c3ccccc3n2)cc1
Activity (Mus musculus [1]): inactive | inhibition in vivo at 100 mg/kg (Rattus norvegicus): 12.6%

CC1CCN(c2nc(-c3ccccc3)nc3ccc(Br)cc23)CC1
Activity (Mus musculus [1]): inactive | inhibition in vivo at 100 mg/kg (Rattus norvegicus): 57.8%

CC1CCN(c2nc(-c3ccc(Cl)cc3)nc3ccc(I)cc23)CC1
Activity (Mus musculus [1]): 82.3% | inhibition in vivo at 100 mg/kg (Rattus norvegicus): 45.8%

Nc1nnc(C2CCN(c3nc(-c4ccccc4)nc4ccccc34)CC2)s1
Activity (Mus musculus [1]): 83.2% | inhibition in vivo at 100 mg/kg (Rattus norvegicus): 73% | Activity (Mus musculus [2]): Non-toxic | Activity (Mus musculus [3]): Non-toxic | Activity (Mus musculus [4]): Non-toxic | Activity (Mus musculus [5]): Non-toxic | Activity (Mus musculus [6]): Non-toxic | Activity (Mus musculus [7]): Non-toxic | Activity (Mus musculus [9]): Toxic | Activity (Mus musculus [10]): Toxic | Activity (Mus musculus [11]): Toxic

CN1CCN(c2nc(-c3ccc(Cl)cc3)nc3ccc(Br)cc23)CC1
Activity (Mus musculus [1]): inactive | inhibition in vivo at 100 mg/kg (Rattus norvegicus): 20%

CN1CCN(c2nc(-c3ccc(Cl)cc3)nc3ccccc23)CC1
Activity (Mus musculus [1]): inactive | inhibition in vivo at 100 mg/kg (Rattus norvegicus): 37%

CN1CCN(c2nc(-c3ccc(Cl)cc3)nc3ccc(I)cc23)CC1
Activity (Mus musculus [1]): inactive | inhibition in vivo at 100 mg/kg (Rattus norvegicus): 17%

Clc1ccc(-c2nc(N3CCN(c4ccccc4)CC3)c3cc(I)ccc3n2)cc1
Activity (Mus musculus [1]): inactive | inhibition in vivo at 100 mg/kg (Rattus norvegicus): 13.5%

CCOC(=O)C1CCN(c2nc(-c3ccccc3)nc3ccccc23)CC1
Activity (Mus musculus [1]): 98.5% | inhibition in vivo at 100 mg/kg (Rattus norvegicus): 70.3% | Activity (Mus musculus [2]): Non-toxic | Activity (Mus musculus [3]): Non-toxic | Activity (Mus musculus [4]): Non-toxic | Activity (Mus musculus [5]): Non-toxic | Activity (Mus musculus [6]): Non-toxic | Activity (Mus musculus [7]): Non-toxic

Clc1ccc(-c2nc(N3CCC(c4ccccc4)CC3)c3cc(Br)ccc3n2)cc1
Activity (Mus musculus [1]): 106.1% | inhibition in vivo at 100 mg/kg (Rattus norvegicus): 50% | Activity (Mus musculus [2]): Non-toxic | Activity (Mus musculus [3]): Non-toxic | Activity (Mus musculus [4]): Non-toxic | Activity (Mus musculus [5]): Non-toxic | Activity (Mus musculus [6]): Non-toxic | Activity (Mus musculus [7]): Non-toxic | Activity (Mus musculus [8]): Toxic
